The record followed here is ChEMBL document CHEMBL1138345, “Scouting human A3 adenosine receptor antagonist binding mode using a molecular simplification approach: from triazoloquinoxaline to a pyrimidine skeleton as a key study” (J Med Chem, 2007).

Molecules are shown by their SMILES. pIC50, pKi: −log10 of the molar value.

The target in test [1] is T1, Adenosine receptor A3 (Homo sapiens, UniProt P0DMS8).
T1 sequence (P0DMS8 whole entry): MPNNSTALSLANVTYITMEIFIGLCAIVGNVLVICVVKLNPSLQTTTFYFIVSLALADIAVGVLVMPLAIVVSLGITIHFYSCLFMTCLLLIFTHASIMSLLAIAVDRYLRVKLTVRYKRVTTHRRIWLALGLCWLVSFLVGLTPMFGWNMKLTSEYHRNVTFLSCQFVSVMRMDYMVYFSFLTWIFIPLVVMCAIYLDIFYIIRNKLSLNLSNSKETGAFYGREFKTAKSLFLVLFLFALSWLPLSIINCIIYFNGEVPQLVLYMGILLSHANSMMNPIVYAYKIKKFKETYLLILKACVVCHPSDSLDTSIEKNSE
As to the kind of experiment: Displacement of [125I]ABMECA from human adenosine A3 receptor expressed in CHO cell membranes. An outline of the steps: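 hA3 CHO membranes, 50 µg protein, with 0.5 nM [¹²⁵I]AB-MECA in 50 mM Tris HCl, 10 mM MgCl₂, 1 mM EDTA, pH 7.4. At least 6–8 ligand concentrations, 120 min at 4 °C. Nonspecific binding with 1 µM AB-MECA. Filtration, counting. Ki via Cheng–Prusoff from IC50; means ± SEM of four assays, each in duplicate.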

For test [2], the target named is T2, Adenosine receptor A1 (Homo sapiens) (UniProt P30542).
T2 sequence (whole entry): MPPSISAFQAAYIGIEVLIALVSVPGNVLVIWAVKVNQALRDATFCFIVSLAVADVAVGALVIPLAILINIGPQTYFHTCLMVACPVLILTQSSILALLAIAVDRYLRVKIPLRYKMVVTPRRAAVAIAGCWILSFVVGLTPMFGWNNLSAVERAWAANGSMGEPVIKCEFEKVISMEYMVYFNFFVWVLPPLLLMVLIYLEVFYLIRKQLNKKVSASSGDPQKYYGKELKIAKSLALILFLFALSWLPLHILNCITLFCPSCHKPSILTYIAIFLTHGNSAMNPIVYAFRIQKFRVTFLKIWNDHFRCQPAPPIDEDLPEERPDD
Briefly: Displacement of [3H]DPCPX from human adenosine A1 receptor expressed in CHO cell membranes at 1 uM. An outline of the steps:
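hA1 CHO membranes (50 µg protein) with 1 nM [³H]DPCPX in 50 mM Tris HCl pH 7.4, 120 min at 25 °C; nonspecific binding with 10 µM CHA; glass-fiber filtration, scintillation counting; % inhibition at 1 µM test compound.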
(In general: In a radioligand displacement assay an active substance lowers the binding of a labelled ligand.)

For test [3], the target named is Adenosine receptor A2a (Homo sapiens) (UniProt P29274). Briefly: Displacement of [3H]ZM-241385 from human adenosine A2A receptor expressed in CHO cell membranes at 1 uM. An outline of the steps:
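Binding of 1 nM [³H]ZM-241385 to hA2A CHO membranes (50 µg protein) in 50 mM Tris HCl, 10 mM MgCl₂, pH 7.4, 60 min at 4 °C; nonspecific binding with 1 µM ZM-241385; filtration and counting; % inhibition at 1 µM test compound.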

Test [4] has as its target T3, Adenosine receptor A2b (Homo sapiens) (UniProt P29275).
T3 sequence (whole entry): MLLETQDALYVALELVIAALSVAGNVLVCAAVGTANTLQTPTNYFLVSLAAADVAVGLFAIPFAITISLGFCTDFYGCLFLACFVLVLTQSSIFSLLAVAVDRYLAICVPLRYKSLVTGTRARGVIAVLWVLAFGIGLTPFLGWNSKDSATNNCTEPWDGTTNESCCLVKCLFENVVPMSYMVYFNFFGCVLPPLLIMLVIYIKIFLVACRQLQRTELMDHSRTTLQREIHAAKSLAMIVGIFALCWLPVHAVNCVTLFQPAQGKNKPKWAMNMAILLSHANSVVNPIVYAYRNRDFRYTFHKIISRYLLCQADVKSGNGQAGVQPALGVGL
As to the kind of experiment: Antagonist activity at human adenosine A2B receptor expressed in CHO cells assessed as inhibition of NECA-stimulated cAMP levels at 1 uM. Type of test: functional, cell-based. An outline of the steps:
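Stably transfected hA2B CHO cells, 1 × 10⁶ cells/assay, preincubated 10 min at 37 °C, pH 7.4, with adenosine deaminase 2 IU/ml and Ro 20-1724 as phosphodiesterase inhibitor. Stimulated by 200 nM NECA; test compound at 1 µM. Stopped with cold 6% TCA; cAMP measured by [³H]cAMP competition protein binding with beef adrenal binding protein. Reported as % inhibition.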
(Changes in cAMP serve as a functional read-out for many G protein-coupled receptors.)

The target of test [5] is T1, Adenosine receptor A3. As to the kind of experiment: Activity at human adenosine A3 receptor expressed in CHO cells assessed as antagonism of Cl-IB-MECA-inhibited cAMP production. The class given is functional, cell-based. The method in brief:
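CHO cells stably expressing hA3, washed, trypsinized, 1 × 10⁶ cells/assay, preincubated 10 min at 37 °C in buffered salt–glucose medium (pH 7.4) with adenosine deaminase 2 IU/ml and Ro 20-1724. Forskolin 1 µM plus Cl-IB-MECA 100 nM. Stopped with cold 6% TCA, ether-extracted, cAMP by [³H]cAMP competition protein binding. IC50 from sigmoid nonlinear regression; means ± SEM of four experiments.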

Test [6] addresses T4, Adenosine receptor A3 (Homo sapiens) (UniProt P0DMS8).
T4 sequence (whole entry): T1 sequence (P0DMS8 whole entry)
Briefly: Displacement of [125I]ABMECA from human adenosine A3 receptor expressed in CHO cell membranes at 1 uM. An outline of the steps:
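Competition at hA3 CHO membranes (50 µg protein) against 0.5 nM [¹²⁵I]AB-MECA, Tris HCl/MgCl₂/EDTA buffer pH 7.4, 120 min at 4 °C; nonspecific binding with 1 µM AB-MECA; test compound at 1 µM; % inhibition of binding.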

Adenosine receptor A2a (Homo sapiens), sequence (P29274 whole entry): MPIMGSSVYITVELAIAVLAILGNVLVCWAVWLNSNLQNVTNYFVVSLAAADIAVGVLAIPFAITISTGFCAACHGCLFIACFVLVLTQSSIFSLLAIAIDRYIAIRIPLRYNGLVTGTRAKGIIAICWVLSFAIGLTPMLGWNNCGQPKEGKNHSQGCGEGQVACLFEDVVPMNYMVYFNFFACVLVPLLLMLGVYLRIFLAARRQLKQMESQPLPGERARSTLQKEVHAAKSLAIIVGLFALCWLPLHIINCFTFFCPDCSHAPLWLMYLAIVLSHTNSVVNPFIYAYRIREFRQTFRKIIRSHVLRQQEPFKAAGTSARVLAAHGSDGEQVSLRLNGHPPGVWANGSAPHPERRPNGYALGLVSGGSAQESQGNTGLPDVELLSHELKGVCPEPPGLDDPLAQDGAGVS

On to `Nc1nc(C(=O)Nc2ccccc2)c2ccccc2n1`, for which the pKi (in general, the Ki on a negative log10 scale, so that one unit is a factor of ten) in test [1] was 6.46. Moreover, the Activity turned out to be 40% in test [2] and 17% in test [3]. Besides, the inhibition (commonly the change of the read-out against control, counted positive when it falls) in test [4] is 5%.

Regarding `O=C(Nc1ccccc1)c1[nH]c(=O)nc2ccccc12`, in test [1], the pKi is 7.30. For the same compound, the pIC50 – broadly, the negative decadic logarithm of the IC50, by convention in mol/L – in test [5] was 6.62.

In test [1], `Nc1nc(C(=O)Nc2ccc(Br)cc2)c2ccccc2n1` had a pKi of 6.26. Also, the Activity in test [2] and in test [3] was 1% throughout. Moreover, the inhibition in test [4] was 2%.

Turning to `COc1ccc(NC(=O)c2ccnc(NC(=O)c3ccccc3)n2)cc1`, the Activity is 6% in test [2], 6% in test [3] and 22% in test [6]. The inhibition in test [4] came to 2%.

Regarding `COc1ccc(NC(=O)c2cc(N)nc3ccccc23)cc1`, the Activity is 2% in test [2], 3% in test [3] and 1% in test [6]. Besides, the inhibition in test [4] worked out at 3%.

As to `O=C(Nc1nc(C(=O)Nc2ccccc2)c2ccccc2n1)c1ccccc1`, in test [1], the pKi is 6.74. The results for the Activity in test [2] and in test [3] were 7% and 10%, respectively. Also, the inhibition in test [4] is 3%.

In the case of `COc1ccc(NC(=O)c2ccnc(N)n2)cc1`, the Activity in test [2] came out at 3%; in test [3] it was 6%; in test [6], 15%. Moreover, the inhibition in test [4] worked out at 3%.

Consider `O=C(Nc1ccc(Br)cc1)c1[nH]c(=O)nc2ccccc12`, for which the negative logarithm of the Ki (pKi) in test [1] was 7.57.

In test [1], `CC(=O)Nc1nc(C(=O)Nc2ccccc2)c2ccccc2n1` gave a negative logarithm of the Ki (pKi) of 7.60. Also, the Activity came out at 25% in test [2] and 7% in test [3]. Also, the inhibition in test [4] was 5%. In test [5], the pIC50 was 6.85.

In the case of `Nc1nc(C(=O)NC2CCCCC2)c2ccccc2n1`, the Activity in test [2] was 2%; in test [3] it was 3%; in test [6], 21%. Also, the inhibition in test [4] was 1%.

On to `Cc1ccc(NC(=O)c2nc(=O)[nH]c3ccccc23)cc1`, for which the Activity turned out to be 21% in test [2] and 2% in test [3]. In test [4], the inhibition was determined as 2%.

On to `Nc1cc(C(=O)Nc2ccccc2)c2ccccc2n1`, for which the Activity in test [2] is 1%; in test [3], 2%; in test [6] it was 6%. Besides, the inhibition in test [4] turned out to be 5%.

Consider `O=C(Nc1ccccc1)c1cc(=O)[nH]c2ccccc12`, for which the Activity in test [2] came out at 1%; in test [3], 1%; in test [6], 38%. For the same compound, in test [4], the inhibition worked out at 2%.

As to `Cc1ccc(NC(=O)c2nc(N)nc3ccccc23)cc1`, the pKi in test [1] is 7.01. In addition, the Activity in test [2] came to 3%; in test [3], 5%. In addition, the inhibition in test [4] turned out to be 4%.

With `COc1ccc(NC(=O)c2cc(=O)[nH]c3ccccc23)cc1`, the values for the Activity in test [2], in test [3] and in test [6] were 4%, 1% and 26%, respectively. Besides, the inhibition in test [4] was 3%.

As to `O=C(Nc1ccc(Br)cc1)c1nc(=O)[nH]c2ccccc12`, the Activity in test [2] worked out at 3%; in test [3], 1%. In addition, in test [4], the inhibition stood at 2%.

Regarding `COc1ccc(NC(=O)c2[nH]c(=O)nc3ccccc23)cc1`, the pKi in test [1] is 7.71. Further, in test [5], the pIC50 was 6.90.

Turning to `COc1ccc(NC(=O)c2ccnc(N(C(=O)c3ccccc3)C(=O)c3ccccc3)n2)cc1`, the results for the Activity in test [2], in test [3] and in test [6] were 5%, 1% and 14%, respectively. In addition, the inhibition in test [4] is 3%.

As for `COc1ccc(NC(=O)c2nc(=O)[nH]c3ccccc23)cc1`, the Activity in test [2] came to 4%; in test [3], 1%. Besides, the inhibition in test [4] came to 9%.

In turn, `Cc1ccc(NC(=O)c2[nH]c(=O)nc3ccccc23)cc1` had a pKi in test [1] of 7.57.

In test [1], `COc1ccc(NC(=O)c2nc(N)nc3ccccc23)cc1` gave a pKi of 7.06. Besides, the Activity in test [2] amounted to 8%; in test [3], 6%. Further, the inhibition in test [4] turned out to be 23%.

As to `O=C(Nc1ccccc1)c1nc(=O)[nH]c2ccccc12`, the results for the Activity in test [2] and in test [3] were 22% and 1%, respectively. For the same compound, in test [4], the inhibition stood at 4%.
